As usually defined, the IC50 is the concentration that inhibits the measured activity by half. In general, CC50 refers to the concentration giving 50% cytotoxicity.

We go through 15 compounds from publication PMC11827156 (Malaria Journal, 2025).

Structures are written as SMILES. Entries after “also recorded” stand apart in the source; their conditions may differ. Like-named read-outs stand apart in the source and are kept apart here.

For data set [1], the system named is P. falciparum 3D7. Format: cell-based, Plasmodium falciparum.
The subject of a further data set is P. falciparum Dd2. To be noted: 2 µM; cited from earlier work.
Data set [2] concerns the target P. falciparum PfSR25− (serpentine receptor 25 knockout strain). Description: Comparative IC50 screening, 3D7 versus serpentine receptor 25 knockout strain. Format: cell-based, Plasmodium falciparum. Particulars: 72 h, 0.0019–2 µM, Student's t test. In short, it runs like this: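 Asynchronous 3D7 and PfSR25− cultures (37 °C, 90% N2/5% O2/5% CO2) at 0.3% parasitaemia and 2% haematocrit were exposed for 72 h to eleven final concentrations. Controls were 0.13% DMSO and chloroquine 0.2441–250 nM. Cells were stained with SYBR Green-I (1:10,000) plus MitoTracker Deep Red (50 nM) for 20 min at 37 °C and read by flow cytometry. Survival was taken relative to DMSO, in triplicate over three experiments. IC50 ± SEM came from dose–response curves.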

For another data set, the system named is HEK293 cells. Put plainly: Cytotoxicity of the compounds in HEK293 cells. Format: cell-based, human. Particulars: MTT, 72 h, 0.0019–2 µM. Put shortly: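 HEK293 cells (passages 7–12, grown in DMEM with 10% FBS and penicillin/streptomycin at 37 °C, 5% CO₂) were trypsinized and seeded at 10^4 cells/well. They were exposed to test compound or DMSO vehicle for 72 h. MTT (5 mg/mL reagent) was then added for 3 h, and the formazan was dissolved in DMSO. Absorbance was read at 570 nm and dose–response curves were fitted. Each condition was run in triplicate in 3 independent experiments.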

Data set [3] deals with P. falciparum 3D7. The format is cell-based, Plasmodium falciparum. To be noted: 2.5 nM compound alone, 48 h.
The subject of data set [4] is P. falciparum 3D7. Description: Competition of TCAMS compounds. Format: cell-based, Plasmodium falciparum. Particulars: for effect on the increase in parasitaemia promoted by melatonin: 2.5 nM compound with 100 nM melatonin; for effect on the increase in parasitaemia promoted by melatonin / effect on the increase in parasitaemia promoted by serotonin: 48 h; for effect on the increase in parasitaemia promoted by serotonin: 2.5 nM compound with 250 nM serotonin; for classification on the serotonin/melatonin pathway in the parasite: from effects in presence and absence of serotonin or melatonin. Put shortly:
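Asynchronous P. falciparum 3D7 cultures (1% parasitaemia, 2% haematocrit) were given 2.5 nM test compound with or without 250 nM serotonin or 100 nM melatonin. Incubation was 48 h at 37 °C under mixed gas, with a DMSO solvent control. Cells were stained with SYBR Green-I (1:10,000) and MitoTracker Deep Red (50 nM) for 20 min at 37 °C, then parasitaemia was read by flow cytometry. Survival is relative to solvent; triplicate, 3 independent experiments.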

Data set [5] deals with Plasmodium falciparum 3D7. Put plainly: Drug effects on erythrocytic cycle phases in synchronized cultures. Format: cell-based. In short, it runs like this:
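Sorbitol-synchronized P. falciparum 3D7 at 1% parasitaemia and 2% haematocrit received test compound (150 nM), chloroquine (150 nM) or 0.1% DMSO at 0, 12 or 24 h post-synchronization. Samples were taken at 12, 24, 36 and 48 h and stained for 30 min in HEPES-buffered Hank's with 1 µM Hoechst and […] thiazole orange. Flow cytometry gated rings, trophozoites and schizonts on DNA/RNA signal. Data are mean ± SD from one triplicate experiment.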

[6] abbreviates: read-out: IC50 (nM) 3D7, Table 1, asynchronous culture, 72 h, 0.0019–2 µM, ± standard error of the mean.
Setting [7] is: Plasmodium falciparum, 3D7, 72 h, read-out: IC50 (nM) 3D7, Table 1, asynchronous culture, 72 h, 0.0019–2 µM, ± standard error of the mean.

For `O=C(/C=C/c1c(Cl)cccc1Cl)NC1CCC(CN2CCC(c3c[nH]c4ccccc34)CC2)CC1` (centres unmarked) [TCMDC-139856, Clc1cccc(Cl)c1\C = C\C(= O)NC1CCC(CN2CCC(CC2)c2c[nH]c3ccccc23)CC1], the IC50 in the data set with P. falciparum 3D7 [1] (setting [6]) came out at 274 ± 31.9 nM. In addition, the “inhibition of parasite development, strain Dd2” value (“inhibition” below) with P. falciparum Dd2 was ≤ 50%.

For `Cn1cnc(CCNC(=O)c2cccc(-c3cccc(-c4nc5cc(C(F)(F)F)ccc5[nH]4)c3)c2)c1` [TCMDC-132496, Cn1cnc(CCNC(= O)c2cccc(c2)-c2cccc(c2)-c2nc3cc(ccc3[nH]2)C(F)(F)F)c1], the IC50 with P. falciparum 3D7 [1] (setting [6]) worked out at 1970 ± 116 nM. In addition, in the data set with P. falciparum Dd2, the “inhibition” value is ≤ 50%.

For `Cc1ccc(NC(=O)Nc2ccc(Cl)c(C(F)(F)F)c2)cc1-c1ccc(C(=O)NCCN2CCOCC2)cc1` [TCMDC-133589, Cc1ccc(NC(= O)Nc2ccc(Cl)c(c2)C(F)(F)F)cc1-c1ccc(cc1)C(= O)NCCN1CCOCC1], in the data set with P. falciparum 3D7 [1] (setting [6]), the IC50 came to 1360 ± 198 nM. The “inhibition” value in the data set with P. falciparum Dd2 was ≤ 50%.

On to `COc1cc2nccc(Nc3ccc(Oc4ccccc4)cc3)c2cc1OC.Cl` [TCMDC-131917, Cl.COc1cc2nccc(Nc3ccc(Oc4ccccc4)cc3)c2cc1OC], for which, in the data set on P. falciparum 3D7 [1] (setting [7]), the IC50 is 120 ± 19.4 nM. For the same compound, the “difference of IC50 between 3D7 and PfSR25−” value (from here on “difference”) in data set [2] is reported as “none of the compounds tested were significantly different between the two strains”.

For the compound `O=C1Nc2cccc3c2C1(CCCCN1CCC(c2cc4ccncc4[nH]2)CC1)CCC3` (centres unmarked) [TCMDC-141151, O = C1Nc2cccc3CCCC1(CCCCN1CCC(CC1)c1cc4ccncc4[nH]1)c23], the IC50 in the data set on P. falciparum 3D7 [1] (setting [6]) was 459 ± 33.8 nM. Further, in the data set on P. falciparum Dd2, the “inhibition” value is ≤ 50%.

For `CCOc1cc(CC)ccc1C1CCN(CCCCNC(=O)c2ccc(NC(=O)c3ccc(Cl)cc3)cc2)CC1.Cl` [TCMDC-138317, Cl.CCOc1cc(CC)ccc1C1CCN(CCCCNC(= O)c2ccc(NC(= O)c3ccc(Cl)cc3)cc2)CC1], the IC50 with P. falciparum 3D7 [1] (read-out: IC50 nM 3D7, Table 2) is 80.8 nM; with P. falciparum 3D7 [1] (setting [6]), 80.8 ± 25.9 nM. The “cytotoxic activity in HEK293 cells” value in the data set on HEK293 cells was “exhibited cytotoxic activity in HEK293 cells; also recorded: toxic to mammalian HEK293 cells”. Moreover, the half-maximal cytotoxic concentration (CC50) in the data set on HEK293 cells (read-out: CC50 nM HEK293) is 16.6 nM.

As for `O=C(/C=C/c1ccc(Cl)c(Cl)c1)NC1CCC(CN2CCC(c3c[nH]c4ccc(O)cc34)CC2)CC1` (centres unmarked) [TCMDC-139494, Oc1ccc2[nH]cc(C3CCN(CC4CCC(CC4)NC(= O)\C = C\c4ccc(Cl)c(Cl)c4)CC3)c2c1], in the data set with P. falciparum 3D7 [1] (setting [6]), the 50% inhibitory concentration (IC50) amounted to 122 ± 21.1 nM. The “difference” value in data set [2] is “none of the compounds tested were significantly different between the two strains”.

Turning to `COc1cccc(CCNc2nc(NCc3ccccc3)c3cc(OC)c(OC)cc3n2)c1` [TCMDC-135267, COc1cccc(CCNc2nc(NCc3ccccc3)c3cc(OC)c(OC)cc3n2)c1], the IC50 in the data set on P. falciparum 3D7 [1] (setting [7]) came out at 389 ± 120 nM. Moreover, the “effect on parasitaemia compared with the control” value in the data set with P. falciparum 3D7 [3] is “did not significantly affect parasitaemia compared with the control”. In the data set on P. falciparum 3D7 [4], the “effect on the increase in parasitaemia promoted by melatonin” value (from here on “effect on the increase … by melatonin”) is “able to inhibit the increase in parasitaemia partially; also recorded: effective in preventing the proliferative effects of melatonin”, the “effect on the increase in parasitaemia promoted by serotonin” value (“effect on the increase … by serotonin” below) is reported as “able to inhibit the increase in parasitaemia; also recorded: the most effective at inhibiting the proliferative effects of serotonin” and the “classification on the serotonin/melatonin pathway in the parasite” value is recorded as “potential full antagonists of the pathway”. Also, the “ring phase parasites at the 36 h time point” value in data set [5] (150 nM added 12 h after synchronization, % parasitaemia, n = 3) is listed as 0.44 ± 0.14%. Further, the “parasitaemia at the 36 h time point” value in data set [5] (150 nM added 12 h after synchronization, n = 3) is 1.18 ± 0.42%. Further, the “parasites developed into schizonts at the 24 h time point” value in data set [5] (added at 0 h, control 18%) is on record as “less than 0.5%”. In addition, the “effect on erythrocytic cycle progression” value in data set [5] (synchronized cultures, added at 0, 12 or 24 h) is “prevents the progression from trophozoite to mature schizonts, but does not affect the ability of mature schizonts to egress and invade RBCs”.

`CC[C@H](NC(=O)c1c(CN2CCC(N3CCCCC3)CC2)c(-c2ccccc2)nc2cc(O)ccc12)c1ccccc1` [TCMDC-140381, CC[C@H](NC(= O)c1c(CN2CCC(CC2)N2CCCCC2)c(nc2cc(O)ccc12)-c1ccccc1)c1ccccc1]: the “reduction of P. falciparum parasitaemia by 50%” value in the data set with P. falciparum 3D7 [1] (at the concentrations tested (0.0019–2 µM), 72 h) is recorded as “could not reduce P. falciparum parasitaemia by 50%”. The “inhibition” value in the data set on P. falciparum Dd2 is on record as ≤ 50%.

`O=C(/C=C/c1ccc(Cl)c(Cl)c1)N1CCC(CN2CCC(c3c[nH]c4cc(C(F)(F)F)ccc34)CC2)CC1` [TCMDC-139860, FC(F)(F)c1ccc2c(c[nH]c2c1)C1CCN(CC2CCN(CC2)C(= O)\C = C\c2ccc(Cl)c(Cl)c2)CC1]: the half-inhibitory concentration (IC50) in the data set with P. falciparum 3D7 [1] (setting [6]) amounted to 65.1 ± 11.6 nM. For the same compound, the “effect on parasitaemia compared with the control” value in the data set on P. falciparum 3D7 [3] is recorded as “induced a significant increase in parasitaemia”. Moreover, in the data set with P. falciparum 3D7 [4], the “effect on the increase … by melatonin” value was “able to inhibit the increase in parasitaemia partially” and the “effect on the increase … by serotonin” value was “partially inhibited the increase in parasitaemia promoted by serotonin”. Also, the “difference” value in data set [2] is “none of the compounds tested were significantly different between the two strains”. The “inhibition” value with P. falciparum Dd2 was ≤ 50%.

On to `CN1CCN(CCCCCNc2c3ccccc3nc3ccccc23)CC1.Cl` [TCMDC-137541, Cl.CN1CCN(CCCCCNc2c3ccccc3nc3ccccc23)CC1], for which the IC50 in the data set on P. falciparum 3D7 [1] (setting [7]) came to 165 ± 74.7 nM. Further, the “inhibition” value in the data set on P. falciparum Dd2 is recorded as ≤ 50%.

For `COc1cc2nc(NCCc3ccccc3)nc(NCc3cnn(C)c3C)c2cc1OC` [TCMDC-135459, COc1cc2nc(NCCc3ccccc3)nc(NCc3cnn(C)c3C)c2cc1OC], in the data set on P. falciparum 3D7 [1] (setting [7]), the half-maximal inhibitory concentration (IC50) stood at 287 ± 24.2 nM. In the data set on P. falciparum 3D7 [3], the “effect on parasitaemia compared with the control” value is “induced a significant increase in parasitaemia”. In addition, in the data set with P. falciparum 3D7 [4], the “effect on the increase … by melatonin” value is reported as “unable to block their effects on the erythrocyte cycle” and the “effect on the increase … by serotonin” value was “unable to prevent the effect of the neurotransmitter on P. falciparum parasitaemia”.

As to `Cc1[nH]c2ccc(O)cc2c1C1CCN(CC2CCN(C(=O)/C=C/c3ccc(Cl)c(Cl)c3)CC2)CC1` [TCMDC-140219, Cc1[nH]c2ccc(O)cc2c1C1CCN(CC2CCN(CC2)C(= O)\C = C\c2ccc(Cl)c(Cl)c2)CC1], the half-inhibitory concentration (IC50) in the data set on P. falciparum 3D7 [1] (setting [6]) worked out at 101 ± 22.9 nM. Besides, the “effect on parasitaemia compared with the control” value in the data set on P. falciparum 3D7 [3] is “did not significantly affect parasitaemia compared with the control”. Besides, in the data set with P. falciparum 3D7 [4], the “effect on the increase … by melatonin” value is listed as “able to inhibit the increase in parasitaemia partially”, the “effect on the increase … by serotonin” value is “able to inhibit the increase in parasitaemia” and the “classification on the serotonin/melatonin pathway in the parasite” value was “potential full antagonists of the pathway”.

Consider `Cc1[nH]c2c(C)cccc2c1C1CCN(CCC2CCN(C(=O)/C=C/c3ccc(Cl)c(Cl)c3)CC2)CC1` [TCMDC-139803, Cc1[nH]c2c(C)cccc2c1C1CCN(CCC2CCN(CC2)C(= O)\C = C\c2ccc(Cl)c(Cl)c2)CC1], for which the 50% inhibitory concentration (IC50) in the data set with P. falciparum 3D7 [1] (setting [6]) is 91.9 ± 18.1 nM. Moreover, in the data set on P. falciparum 3D7 [3], the “effect on parasitaemia compared with the control” value is given as “induced a significant increase in parasitaemia”. In the data set with P. falciparum 3D7 [4], the “effect on the increase … by melatonin” value is given as “able to inhibit the increase in parasitaemia partially” and the “effect on the increase … by serotonin” value is “partially inhibited the increase in parasitaemia promoted by serotonin”. In data set [2], the “difference” value is on record as “none of the compounds tested were significantly different between the two strains”.

With `CS(=O)(=O)Nc1ccc2[nH]cc(C3CCN(CC4CCN(C(=O)/C=C/c5ccc(Cl)c(Cl)c5)CC4)CC3)c2c1` [TCMDC-139813, CS(= O)(= O)Nc1ccc2[nH]cc(C3CCN(CC4CCN(CC4)C(= O)\C = C\c4ccc(Cl)c(Cl)c4)CC3)c2c1], the IC50 in the data set with P. falciparum 3D7 [1] (setting [6]) amounted to 116 ± 49.1 nM. Moreover, the “effect on parasitaemia compared with the control” value with P. falciparum 3D7 [3] was “did not significantly affect parasitaemia compared with the control”. Also, in the data set with P. falciparum 3D7 [4], the “effect on the increase … by melatonin” value is “able to inhibit the increase in parasitaemia partially” and the “effect on the increase … by serotonin” value is recorded as “partially inhibited the increase in parasitaemia promoted by serotonin”.
